Active and inactive are the calls of the source. The rule behind the calls is not given here.
Key:
[1] = Induction of H2S generation assessed as Cmax Induction of H2S generation assessed as Cmax at 150 uM incubated at 37 degC and pH 7.4 by fluorescence spectrophotometry; format: functional
In short: (§1)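 Donor at 150 µM final, mixed with 200 µM sulfonyl-azide fluorescent probe in buffer/acetonitrile (1:9) at set pH. Cuvette held in a water bath at 22 °C or 37 °C, with fluorescence read three times at intervals. H2S was quantified from a Na2S standard curve (0–200 µM, probe 200 µM).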

[2] = Induction of H2S generation assessed as Cmax Induction of H2S generation assessed as Cmax at 150 uM incubated at 37 degC and pH 8 by fluorescence spectrophotometry; format: functional; in short: as §1
[3] = Induction of H2S generation assessed as Cmax at 150 uM incubated at 37 degC and pH 5 by fluorescence spectrophotometry; format: functional; in short: as §1
[4] = Induction of H2S generation assessed as Cmax at 150 uM incubated at 37 degC and pH 1.2 by fluorescence spectrophotometry; format: functional; in short: as §1
[5] = Induction of H2S generation assessed as Cmax at 150 uM incubated at 22 degC and pH 7.4 by fluorescence spectrophotometry; format: functional; in short: as §1
[6] = Induction of H2S generation assessed as Cmax at 150 uM incubated at 22 degC and pH 8 by fluorescence spectrophotometry; format: functional; in short: as §1
[7] = Induction of H2S generation assessed as Cmax at 150 uM incubated at 22 degC and pH 5 by fluorescence spectrophotometry; format: functional; in short: as §1
[8] = Induction of H2S generation assessed as Cmax at 150 uM incubated at 22 degC and pH 1.2 by fluorescence spectrophotometry; format: functional; in short: as §1
HeLa = experiment: Cytotoxicity in human HeLa cells assessed as growth inhibition incubated for 24 hrs by MTT assay; format: functional, cell-based
In short: (§2)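 Cells were grown in RPMI 1640 with 10% FBS at 37 °C and 10% CO2, seeded at 6×10^3 cells/well. Exposure was 24 h, with viability by MTT, in triplicate cultures. IC50 was reported as mean ± SD.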

A549 = experiment: Cytotoxicity in human A549 cells assessed as growth inhibition incubated for 24 hrs by MTT assay; format: functional, cell-based; details: A549, 24 h; in short: as §2
HepG2 = experiment: Cytotoxicity in human HePG2 cells assessed as growth inhibition incubated for 24 hrs by MTT assay; format: functional, cell-based; details: HepG2, 24 h; in short: as §2
MCF7 = experiment: Cytotoxicity in human MCF-7 cells assessed as growth inhibition incubated for 24 hrs by MTT assay; format: functional, cell-based; details: MCF7, 24 h; in short: as §2
HT-29 = experiment: Cytotoxicity in human HT-29 cells assessed as growth inhibition incubated for 24 hrs by MTT assay; format: functional, cell-based; details: HT-29, 24 h; in short: as §2
WI-38 = experiment: Cytotoxicity in human W138 cells assessed as growth inhibition incubated for 24 hrs by MTT assay; format: cell-based; details: WI-38, 24 h; in short: as §2
[9] = Induction of H2S generation assessed as half life at 150 uM incubated at 22 degC and pH 1.2 by fluorescence spectrophotometry; format: functional; in short: as §1
[10] = Induction of H2S generation assessed as half life at 150 uM incubated at 22 degC and pH 5 by fluorescence spectrophotometry; format: functional; in short: as §1
[11] = Induction of H2S generation assessed as half life at 150 uM incubated at 22 degC and pH 7.4 by fluorescence spectrophotometry; format: functional; in short: as §1
[12] = Induction of H2S generation assessed as half life at 150 uM incubated at 22 degC and pH 8 by fluorescence spectrophotometry; format: functional; in short: as §1
[13] = Induction of H2S generation assessed as half life at 150 uM incubated at 37 degC and pH 1.2 by fluorescence spectrophotometry; format: functional; in short: as §1
[14] = Induction of H2S generation assessed as half life at 150 uM incubated at 37 degC and pH 5 by fluorescence spectrophotometry; format: functional; in short: as §1
[15] = Induction of H2S generation assessed as half life at 150 uM incubated at 37 degC and pH 7.4 by fluorescence spectrophotometry; format: functional; in short: as §1
[16] = Induction of H2S generation assessed as half life at 150 uM incubated at 37 degC and pH 8 by fluorescence spectrophotometry; format: functional; in short: as §1
[17] = Solubility of compound in water; format: physicochemical; details: buffer
[18] = Kinetic Solubility of compound; format: physicochemical
RAW264.7 [19] = experiment: Anti-inflammatory activity in mouse RAW264.7 cells assessed as inhibition of LPS-induced IL-10 production at 20 uM preincubated for 4 hr followed by LPS addition and measured after 24 hrs; format: functional, cell-based
In short: (§3)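 RAW264.7 cells given LPS 1 µg/mL with compound for 24 h, then lysed in RIPA and centrifuged. Protein was set to 0.1 mg/mL by BCA and mouse cytokine levels measured by sandwich ELISA kit. Four parallel groups, mean ± SD.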

RAW264.7 [20] = experiment: Anti-inflammatory activity in mouse RAW264.7 cells assessed as inhibition of LPS-induced TNFalpha production at 20 uM preincubated for 4 hr followed by LPS addition and measured after 24 hrs relative to control; format: functional, cell-based; in short: as §3
[21] = Cytotoxicity against mouse RAW264.7 cells assessed as cell viability at 20 to 100 microM after 24 hrs by MTT assay; format: cell-based; details: dose 20-100 µM, read-out: Activity
In short: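 RAW264.7 macrophages in high-glucose DMEM with 10% heat-inactivated FBS, 37 °C, 5% CO2. LPS 1 µg/mL with or without compound (20 and 100 µM) for 24 h. Then MTT 4 h, formazan dissolved in DMSO, A570, expressed as % of control.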

RAW264.7 [22] = experiment: Anti-inflammatory activity in mouse RAW264.7 cells assessed as inhibition of LPS-induced NO production preincubated for 4 hr followed by LPS addition and measured after 24 hrs relative to control; format: functional, cell-based; details: dose 100.0 µM, time 28.0 hrs
In short: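 RAW264.7 cells exposed to LPS 1 µg/mL with compound (20 and 100 µM) for 24 h. Nitrite in medium measured by Griess reagent, […], against a sodium nitrite standard curve (0–100 µM). Four parallel groups, mean ± SD.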

[23] = Cytotoxicity against rat H9C2 cells assessed as cell viability at 100 uM measured after 24 hrs by MTT assay; format: cell-based; details: read-out: Activity

Structure (SMILES) | Cmax [1] [µM] | Cmax [2] [µM] | Cmax [3] [µM] | Cmax [4] [µM] | Cmax [5] [µM] | Cmax [6] [µM] | Cmax [8] [µM] | IC50 (HeLa) [µM] | IC50 (A549) [µM] | IC50 (HepG2) [µM] | IC50 (MCF7) [µM] | IC50 (HT-29) [µM] | IC50 (WI-38) [µM] | T1/2 [9] [min] | T1/2 [10] [min] | T1/2 [11] [min] | T1/2 [12] [min] | T1/2 [13] [min] | T1/2 [14] [min] | T1/2 [15] [min] | other results
CSCC[C@H](NP(O)(=S)c1ccccc1)C(=O)O (stereo partly drawn) | 120 | 118 | 120 | 120 | 112 | 113 | 114 | 919 | 309 | 286 | 671 | 826 | 546 | 2.68 | 3.64 | 3.32 | 4.26 | 2.2 | 2.44 | 2.83 | Cmax [7]: 113 µM; T1/2 [16]: 3.55 min
O=C([O-])CNP([O-])(=S)c1ccccc1.[Li+].[Li+] (stereo not drawn) | 102 | 101 | 103 | 103 | 99.5 | 99.4 | 101 | 913 | 378 | 771 | 876 | 912 | 508 | 2.94 | 3.19 | 4.93 | 6.44 | 2.17 | 2.41 | 3.66 | solubility [17]: Soluble; Kinetic_solubility [18]: Soluble; Activity (RAW264.7 [19]): Active; Activity (RAW264.7 [20]): Active; viability at 24 h [21]: 70%; Activity (RAW264.7 [22]): Dose-dependent effect; viability at 24 h, 100 µM [23]: > 90%; T1/2 [16]: 5.57 min
S=P1(c2ccccc2)NCCN1 | 29.9 | 34.8 | 35.4 | 35.7 | 28.4 | 28.3 | 28.5 | 968 | 641 | 657 | 713 | 780 | 958 | 32.5 | 31.1 | 30.9 | 30 | 31.2 | 32.9 | 31.1 | Cmax [7]: 28.4 µM; T1/2 [16]: 31.6 min
O=C(O)[C@H](Cc1ccccc1)NP(O)(=S)c1ccccc1 (stereo partly drawn) | 128 | 127 | 129 | 129 | 122 | 120 | 122 | 712 | 237 | 671 | 663 | 542 | 690 | 2.37 | 2.71 | 3.54 | 4.58 | 1.53 | 2.33 | 2.61 | Cmax [7]: 121 µM; T1/2 [16]: 4.7 min
C[C@H](NP(O)(=S)c1ccccc1)C(=O)O (stereo partly drawn) | 108 | 106 | 106 | 110 | 102 | 103 | 104 | 888 | 346 | 858 | 832 | 689 | 351 | 2.36 | 3.32 | 3.72 | 4.33 | 1.67 | 2.23 | 2.75 | Cmax [7]: 103 µM; T1/2 [16]: 3.4 min
CC(C)[C@H](NP(O)(=S)c1ccccc1)C(=O)O (stereo partly drawn) | 125 | 124 | 126 | 125 | 122 | 122 | 121 | 809 | 294 | 690 | 542 | 602 | 546 | 2.13 | 2.42 | 3.11 | 4.42 | 1.55 | 2.25 | 2.84 | Cmax [7]: 122 µM; T1/2 [16]: 3.62 min

— ChEMBL document CHEMBL4665656, “Toxicity, bioactivity, release of HS in vivo and pharmaco-kinetics of HS-donors with thiophosphamide structure” (Eur J Med Chem, 2019)
